Laboratory results: publication PMC5655776 (Journal of Clinical Pharmacology, 2017)
Like-named read-outs stand apart in the source and are kept apart here.

Assays:
[1] = assay type: in vivo, human; conditions: for MRAUCinf (metabolite‐to‐parent ratio for AUC): corrected for molecular weight, geometric mean (geometric %CV)
[2] = major circulating metabolites of ertugliflozin; cited from earlier work
[3] = as high as 300 mg (single dose), 100 mg once daily (up to 14 days), 25 mg once daily (up to 12 weeks); ref data on file, 9, 10; cited from earlier work
[4] = system: urinary glucose excretion; assay: Change from baseline in 24-hour urinary glucose excretion; assay type: in vivo, human; conditions: for Change from baseline to day 1 in 24‐hour urinary glucose excretion, geometric mean / Change from baseline to day 1 in 24‐hour urinary glucose excretion, mean (SD) / Change from baseline to day 1 in 24‐hour urinary glucose excretion, median: 15 mg single oral dose
Method in brief: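 Single oral 15 mg dose given as three 5-mg tablets after a 4-hour fast. Baseline urine was collected on day –2 (–48 to –24 h) and post-dose urine in 0‑4, 4‑8, 8‑12 and 12‑24 h intervals, with glucose measured centrally. 24-h UGE is the sum of the intervals. Log-transformed change was compared by 1-way ANOVA against T2DM with normal renal function, without plasma glucose correction. eGFR bands: mild 60‑89, moderate 30‑59 mL/min.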

[5] = system: T2DM and healthy subjects; assay: Safety and tolerability of a single 15-mg dose; assay type: in vivo, human
Method in brief: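 Open-label, nonrandomized single oral 15 mg dose (three 5-mg tablets) after a 4-hour fast. Usual antihyperglycemic agents were given 4 h post-dose. AEs were recorded throughout and coded with MedDRA 17.1. ECGs were taken at screening, predose and day 5. Sitting and supine/standing blood pressure and pulse were taken predose and at 1, 2, 4 and 96 h post-dose.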

[6] = Urinary excretion and renal clearance of ertugliflozin and metabolites; assay type: in vivo, human; conditions: subjects with normal renal function
[7] = cited from earlier work
[8] = system: SGLT2‐mediated glucose transport; assay: 24-hour inhibition of glucose reabsorption; assay type: in vivo, human; conditions: day 1
[9] = T2DM, moderate renal impairment
[10] = single 15‐mg dose, all renal function groups

For CCOc1ccc(Cc2cc([C@]34OC[C@](CO)(O3)[C@@H](O)[C@H](O[C@@H]3O[C@H](C(=O)O)[C@@H](O)[C@H](O)[C@H]3O)[C@H]4O)ccc2Cl)cc1 [PF‐06481944, 3‐O‐β‐glucuronide], the “median tmax range of metabolites” value ([1]; after ertugliflozin 15 mg, across all groups) was 2 to 4 h, the “MRAUCinf (metabolite‐to‐parent ratio for AUC)” value ([1]; T2DM, mild renal impairment) was 0.98 (45) and the “MRAUCinf (metabolite‐to‐parent ratio for AUC)” value [1, 9] was 1.26 (52). For the same compound, the “MRAUCinf (metabolite‐to‐parent ratio for AUC)” value ([1]; T2DM, normal renal function) was 0.93 (39), the “MRAUCinf (metabolite‐to‐parent ratio for AUC)” value ([1]; T2DM, severe renal impairment) was 1.03 (37) and the “MRAUCinf (metabolite‐to‐parent ratio for AUC)” value ([1]; healthy, normal renal function) was 0.64 (29). The “pharmacological activity of metabolite” value [2] was “pharmacologically inactive”.
In the case of CCOc1ccc(Cc2cc([C@]34OC[C@](CO)(O3)[C@@H](O)[C@H](O)[C@H]4O)ccc2Cl)cc1 [ertugliflozin, Ertugliflozin], the “tolerability of higher oral doses” value [3] is listed as “well tolerated”, the “Change from baseline to day 1 in 24‐hour urinary glucose excretion, geometric mean” value ([4]; T2DM, mild renal impairment) is listed as 35.98 g and the “Change from baseline to day 1 in 24‐hour urinary glucose excretion, mean (SD)” value (shortened to “Change from baseline … (SD)”) ([4]; T2DM, mild renal impairment) is listed as 48.67 (37.72) g. The “Change from baseline to day 1 in 24‐hour urinary glucose excretion, median” value (shortened to “Change from baseline … median”) ([4]; T2DM, mild renal impairment) was 36.4 g, the “Change from baseline to day 1 in 24‐hour urinary glucose excretion, geometric mean” value [4, 9] was 27.55 g and the “Change from baseline … (SD)” value [4, 9] was 32.64 (21.32) g. For the same compound, the “Change from baseline … median” value [4, 9] was 28.8 g, the “Change from baseline to day 1 in 24‐hour urinary glucose excretion, geometric mean” value ([4]; T2DM, normal renal function) was 72.31 g and the “Change from baseline … (SD)” value ([4]; T2DM, normal renal function) was 75.12 (24.36) g. The “Change from baseline … median” value ([4]; T2DM, normal renal function) was 68.1 g, the “Change from baseline to day 1 in 24‐hour urinary glucose excretion, geometric mean” value ([4]; T2DM, severe renal impairment) was 10.09 g and the “Change from baseline … (SD)” value ([4]; T2DM, severe renal impairment) was 11.29 (5.81) g. The “Change from baseline … median” value ([4]; T2DM, severe renal impairment) was 10.3 g, the “Change from baseline to day 1 in 24‐hour urinary glucose excretion, geometric mean” value ([4]; healthy, normal renal function) was 46.33 g and the “Change from baseline … (SD)” value ([4]; healthy, normal renal function) was 48.16 (14.04) g. For the same compound, the “Change from baseline … median” value ([4]; healthy, normal renal function) was 45.8 g, the “change from baseline in 24‐hour UGE, 1‐way ANOVA” value (“change … 1‐way ANOVA” for short) ([4]; T2DM, mild renal impairment) was 36.0 g and the “change … 1‐way ANOVA” value [4, 9] was 27.6 g. The “change … 1‐way ANOVA” value ([4]; T2DM, normal renal function) was 72.3 g, the “change … 1‐way ANOVA” value ([4]; T2DM, severe renal impairment) was 10.1 g and the subjects experiencing hypoglycemia ([5]; T2DM mild renal impairment group, receiving glyburide) was 1 subject. For the same compound, the subjects experiencing hypoglycemia ([5]; T2DM severe renal impairment group, receiving long‐acting insulin) was 2 subjects, the subjects experiencing hypoglycemia ([5]; all groups (n = 36)) was 3 subjects and the “intensity of AEs” value ([5]; single 15‐mg dose, all AEs) was “mild”. For the same compound, the “deaths, serious AEs, severe AEs, discontinuations due to AEs” value [5, 10] was “no deaths, serious AEs, severe AEs, or temporary or permanent discontinuations due to AEs”, the “laboratory findings, vital signs, ECG findings” value [5, 10] was “no abnormal laboratory findings or changes in vital signs (including postural changes) or ECG findings of clinical significance” and the tolerability [5, 10] was “well tolerated”. For the same compound, the Tmax ([1]; human, plasma, po, 15 mg, median tmax, 15 mg single oral dose, across all groups) was 1 to 1.51 h, the “predicted mean (90%CI) AUC from log‐linear regression vs BSA‐unnormalized eGFR” value ([1]; mild renal impairment (eGFR = 75 mL/min)) was 1585 (1461‐1719) ng·h/mL and the “predicted mean (90%CI) AUC from log‐linear regression vs BSA‐unnormalized eGFR” value ([1]; moderate renal impairment (eGFR = 45 mL/min)) was 1875 (1698‐2071) ng·h/mL. The “predicted mean (90%CI) AUC from log‐linear regression vs BSA‐unnormalized eGFR” value ([1]; normal renal function (eGFR = 105 mL/min)) was 1340 (1194‐1503) ng·h/mL, the “predicted mean (90%CI) AUC from log‐linear regression vs BSA‐unnormalized eGFR” value ([1]; severe renal impairment (eGFR = 15 mL/min)) was 2219 (1907‐2581) ng·h/mL and the Ae96% [6] was “approximately 1%”. For the same compound, the “Urinary excretion of unchanged drug, share of elimination” value ([7]; human absorption, distribution, metabolism, and excretion studies) was 1.5%, the “median time to maximum concentration (tmax)” value ([7]; oral administration, fasted state, ref data on file, 15, 16) was “approximately 1 hour” and the “terminal elimination half‐life (t1/2)” value ([7]; oral administration, ref data on file, 15, 16) was “approximately 17 hours”. For the same compound, the “dose proportionality in exposure (AUC and Cmax)” value ([7]; over the range of 0.5 to 300 mg, ref data on file, 15, 16) was “dose proportionality”, the “geometric mean change from baseline in 24‐hour percentage inhibition of glucose reabsorption” value ([8]; T2DM, mild renal impairment) was 25.58% and the “geometric mean change from baseline in 24‐hour percentage inhibition of glucose reabsorption” value [8, 9] was 28.84%. For the same compound, the “geometric mean change from baseline in 24‐hour percentage inhibition of glucose reabsorption” value ([8]; T2DM, normal renal function) was 33.34%, the “geometric mean change from baseline in 24‐hour percentage inhibition of glucose reabsorption” value ([8]; T2DM, severe renal impairment) was 24.25% and the “geometric mean change from baseline in 24‐hour percentage inhibition of glucose reabsorption” value ([8]; healthy subjects) was 29.19%.
